Experimental data: ChEMBL document CHEMBL1132243, “Structure-activity relationships of L-dioxolane uracil nucleosides as anti-Epstein Barr virus agents” (J Med Chem, 1999)

Tests used:
[1] = Cytotoxicity on human P3HR1 derived H1 cells; type: functional; conditions: read-out: ID50 (the source's name)
Method in brief: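 H1 cells seeded at 2 × 10^5 cells/well with various compound concentrations for 3 days, then counted. ID50 is the dose giving a 50% drop in cell number versus the untreated control. Medium was RPMI 1640 with 10% dialyzed FBS, 37 °C, 5% CO2.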

Human gammaherpesvirus 4 [2] = assay: (§1) Effective concentration of compound against Epstein Barr virus was determined; type: functional, organism-based
Method in brief: (§2)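 Log-phase H1 cells seeded at 2 × 10^5 cells/well, exposed to a range of concentrations at 37 °C for 5 days. EBV DNA was measured by slot blot of freeze-thaw lysates in 10 mM Tris-HCl pH 7.5 with RNase A (50 μg/mL final, 55 °C, 2 h), probed with EBV EcoRI fragment, then reprobed with Alu. The EBV/Alu ratio was compared with untreated cells.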

[3] = Toxicity of compound was determined as decrease in mt-DNAcontent in human P3HR1 derived H1 cells; type: cell-based
Method in brief: (§3)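 H1 cells (high-yield EBV producers derived from P3HR1), kept in log growth for 2 days, seeded at 2 × 10^5 cells/well with or without compound at various concentrations, 37 °C for 5 days. Lysed by freeze-thaw, RNase A treated, slot-blotted, then hybridized with a mitochondrial DNA probe after the Alu probe was stripped. mtDNA content compared with untreated cells.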

[4] = Selective Index from ID50 to that of EC90
Human gammaherpesvirus 4 [5] = assay: as §1; type: functional; method in brief: as §2
[6] = Compound was tested for cytotoxicity against mt-DNA; method in brief: as §3
[7] = Selective Index (ID50/EC90)

Row | Structure (SMILES) | IC50 ([1]; Homo sapiens, H1) [µM] | EC50 (Human gammaherpesvirus 4 [2]; human gammaherpesvirus 4) [µM] | Toxicity [3] [µM] | EC90 (Human gammaherpesvirus 4 [5]) [µM] | also measured
1 | O=c1[nH]c(=O)n(C2COC(CO)O2)cc1Cl (stereo not given) | > 100 | 0.6 | > 50 | 1.37 | Selectivity index [4]: > 72
2 | O=c1[nH]c(=O)n([C@H]2CO[C@@H](CO)O2)cc1F | > 100 | 50 | > 50 |  | 
3 | Nc1nc2c(ncn2COC(CO)CO)c(=O)[nH]1 [GANCICLOVIR] | 75 | 5 |  |  | 
4 | O=c1[nH]c(=O)n(C2COC(CO)O2)cc1C(F)(F)F (stereo not given) | > 100 | 4 |  |  | 
5 | O=c1[nH]c(=O)n(C2COC(CO)O2)cc1I (stereo in doubt; 17) [listing 1 of 2 here] |  |  | > 50 | 0.16 | IC50 [1]: > 1000 µM; EC50 (Human gammaherpesvirus 4 [2]): 0.033 µM
6 | O=c1[nH]c(=O)n(C2COC(CO)O2)cc1I (stereo in doubt; 17) [listing 2 of 2 here] |  |  |  |  | Selectivity index [4]: > 6250
7 | O=c1[nH]c(=O)n(C2COC(CO)O2)cc1I (stereo in doubt) |  |  |  |  | IC50 [1]: 18 µM; EC50 (Human gammaherpesvirus 4 [2]): 7.6 µM
8 | O=c1ccn([C@H]2CO[C@@H](CO)O2)c(=O)[nH]1 |  | > 50 |  |  | 
9 | O=c1[nH]c(=O)n([C@H]2CO[C@@H](CO)O2)cc1Br | > 1000 | 0.19 |  | 0.48 | Toxicity [6]: > 50 µM; Selectivity index [7]: > 2080
